Compound activity as filed in PubChem.
Pemphigus Ab inh: blocks pemphigus antibody binding to human desmoglein-3; binding (percent of control), % at 10 µM; DSG3-coupled beads, scFv-anti-DSG3-GFP binding, flow cytometry; hits give low values; 310,000 tested, 0.48% active; AID 588358; P32926;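 active means binding more than 3 SD below its plate's average and above zero; inconclusive means below that plate limit but binding exactly zero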;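 further: hits lower antibody fragment binding to DSG3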
TbMetRS inhib: Trypanosoma brucei MetRS inhibition. 360,000 tested, 0.4% active. AID 624268. purified T. brucei MetRS, ATP depletion, Kinase-Glo luminescence. inhibition, % at 11.9 µM;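 active means inhibition above a per-plate cutoff of the control wells' mean inhibition plus 3 SD, cut at about 5.5% in these data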
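Material: parasite MetRS enzyme / Replication: singlicate, one well per compound / Signal: luminescence of leftover ATP / Schedule: 2 h aminoacylation at 25 °C after 15 min preincubation / Medium: HEPES-MgCl2-KCl buffer plus DTT, spermine, BSA, pyrophosphatase / Doses: 11.9 µM single point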
Rce1 inh: inhibitors of yeast Ras-converting enzyme; Q03530; yeast membranes, quenched prenylated peptide cleavage fluorescence; calls only; 290,000 tested, 0.27% active; AID 2563;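 active means fall in fluorescence gain of 50% or more versus controls, with final raw signal at or below 3038400; inconclusive means same 50% fall but final raw signal above 3038400; inactive means fall in fluorescence gain under 50%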
core dimer inh: HCV core protein dimerization inhibition | TR-FRET GST/Flag-core106 dimerization, 1536-well | inhibition, % at 5 µM | 300,000 tested, 0.33% active | AID 1899;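 active means inhibition above the mean of all tested compounds plus 3 SD, set per screening campaign, cut at about 45% in these data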
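System – GST-tagged and Flag-tagged HCV core protein residues 1-106 · Repeats – one well for each compound · Technique – TR-FRET 671 and 617 nm emission · Doses – one concentration, 5 µM, in 0.5% DMSO · Times – 4 h, 22.5 °C incubation · Also added – Eu donor and XL665 acceptor anti-tag antibodies · Measure – percent inhibition of core106 dimerization signal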
NadD inh: inhibitors of Staphylococcus aureus NadD | purified NadD enzyme, colorimetric absorbance read-out | inhibition, % at 20 µM | 360,000 tested, 0.78% active | AID 602399; in the data active means inhibition above about 26%
NadD inh conf: confirmation of Staphylococcus aureus NadD inhibitors | shares compounds with NadD inh | purified S. aureus NadD, colorimetric enzyme assay | inhibition, % at 20 µM | 2,000 tested, 13% active | AID 624309; in the data active means inhibition mostly above about 42%, no sharp cut-off; inactive means mostly below about 42%
Hits are given with their value; - = inactive; ? = inconclusive; . = no result shown. This is a sample that favours compounds with a hit; in the whole collection about 1.9% have one here.

SMILES | Pemphigus Ab inh | TbMetRS inhib | Rce1 inh | core dimer inh | NadD inh | NadD inh conf
Cc1c2ccccc2nc2c(F)c(NC(C)C)c(F)c(F)c12 | - | - | - | - | - | .
Cc1ccc2nc(SCC(=O)Nc3ccc4[nH]c(=O)[nH]c4c3)[nH]c2c1 | - | - | . | . | - | .
C#CCN(C[C@H]1[C@H](OC(=O)NCc2ccccc2)[C@H](OC(=O)NCc2ccccc2)C[C@H]2C(=O)N(c3ccccc3)C(=O)[C@@H]12)S(=O)(=O)c1ccc(C)cc1 | 89.4 | - | . | . | 34.8 | 48.2
O=[N+]([O-])c1ccc(C=NNC(=S)NN=Cc2ccc([N+](=O)[O-])cc2)cc1 | - | - | . | . | 35 | -
CCOc1ccc(CCN2C(=S)N([C@@H](CC(C)C)CN3CCCC3CN3C(=S)NC[C@@H]3Cc3ccc(O)cc3)C[C@@H]2Cc2ccc(O)cc2)cc1 (some centres not stated) | - | - | . | . | 37.3 | -
Cc1ccc(-c2cc[n+](Cc3ccccc3)cc2)cc1 | - | - | - | - | - | .
Cc1cccc(-n2cc[nH]c2=S)c1C | - | - | - | - | - | .
COc1ccccc1C(=O)NCCN1CCC(n2c(=O)[nH]c3ccccc32)CC1 | . | - | . | . | - | .
Cc1ccc(NC(=O)CN2C(=O)N/C(=C/c3cccn3-c3ccc(C(=O)O)cc3)C2=O)cc1 | . | - | . | - | - | .
CCNc1ccc(Br)cc(C(=O)/C=C/c2ccc3c(c2)OCO3)c1=O | - | - | - | 58 | 52 | -
Cc1cccc(NS(=O)(=O)c2ccc3c(c2)Cc2cc(S(=O)(=O)Nc4cccc(C)c4C)ccc2-3)c1C | - | - | . | - | 36 | -
CCOc1ccc(OCC(=O)Nc2ccc(N3CCCCC3)cc2)cc1 | . | - | - | - | - | .
O=C(N/N=C\c1ccc(-c2ccccc2[N+](=O)[O-])o1)C1COc2cc3ccccc3cc2O1 (configuration not stated) | . | 10.4 | - | - | 42.0 | -
O=C(Nc1ccc(S(=O)(=O)Nc2nccs2)cc1)c1cc(-c2ccccn2)nc2ccccc12 | - | - | - | - | - | .
c1ccn2cc(-c3ccc4c(c3)OCO4)cc2c1 | - | - | - | - | 29 | -
C[C@H](CO)N1C[C@H](C)[C@H](CN(C)C(=O)NC2CCCCC2)Oc2ncc(Br)cc2C1=O | . | - | . | . | - | .
CCOc1ccc(S(=O)(=O)N(CC(=O)N/N=C/c2ccc(-c3ccc([N+](=O)[O-])cc3)o2)c2ccccc2)cc1 | - | - | - | 75 | 41 | -
Cc1cc(=O)oc2cc(OCc3ccc(C(=O)OCC(=O)Nc4ccc(N(C)C)cc4)cc3)ccc12 | - | - | - | . | 35.5 | -
CC1=C(C(=O)OC2CCCCC2)C(c2cccnc2)n2nnnc2N1 (configuration not stated) | - | - | - | - | - | .
Cn1c(-c2cc3ccc(OC(=O)C(C)(C)C)cc3oc2=O)nc2ccccc21 | - | - | - | - | - | .
Cc1ccc(NC(=O)CC2S/C(=N/N=C/C=C/c3ccccc3)NC2=O)cc1Cl (configuration not stated) | - | - | - | - | 32.3 | -
COc1ccc(-c2cccc(C3CC=CC4C3C(=O)N(Cc3ccccc3)C4c3ccc4ccccc4c3)c2)cc1 (configuration not stated) | - | - | - | - | 31 | -
CC(C)C[C@H]1CNC(=S)N1C[C@H]1CCCN1C[C@H](CC(C)C)N1C[C@H](Cc2ccc(O)cc2)N(CC2CCCCC2)C1=S | . | - | . | . | 40.9 | -
CCN(CC)S(=O)(=O)c1ccc(C(=O)/C=C/c2ccc(-c3ccc([N+](=O)[O-])cc3)o2)cc1 | - | - | - | - | 52 | -
CCOc1ccc(N/C=C/C(=O)c2ccc(OC)cc2)c([N+](=O)[O-])c1 | - | - | - | - | - | .
SMILES | Pemphigus Ab inh | TbMetRS inhib | Rce1 inh | core dimer inh | NadD inh | NadD inh conf
COc1cc(/C=C/C(=O)CC(=O)/C=C/c2ccc(O)c(OC)c2)ccc1O | - | - | - | - | 56 | 52
COc1ccc(CCC(=O)OCC(=O)N(C)c2c(N)n(Cc3ccccc3)c(=O)[nH]c2=O)cc1 | - | - | - | - | - | .
C[C@@H]1CN([C@H](C)CO)C(=O)c2cc(NC(=O)c3ccncc3)ccc2O[C@@H]1CN(C)C(=O)Nc1ccccc1 | - | - | . | . | 61.2 | 47.0
CCOc1ccc(-c2cc(C(=O)Nc3ccc4c(c3)OCCO4)c3ccccc3n2)cc1 | - | - | - | - | 33.2 | -
CCCOc1ccc(-c2cn3ccccc3n2)cc1[N+](=O)[O-] | - | - | - | - | - | .
CC(C)NC(=O)c1ccc2c(c1)N(CC(=O)NC1CCCCC1)C(=O)C(C)(C)O2 | - | - | - | . | - | .
O=C(Cc1ccccc1)Nc1ccc(NC(=O)c2cccs2)c(Cl)c1 | - | - | - | - | - | .
COc1ccc(Br)cc1/C=N/NC(=O)c1nc(-c2ccccc2)n2c1CCCCC2 | - | - | - | - | 39.2 | -
COc1ccc(Cl)cc1N(CC(=O)N/N=C/c1ccc(OC(C)C)cc1)S(=O)(=O)c1ccc(C)c([N+](=O)[O-])c1 | - | - | - | - | 31.2 | -
Cc1ccc(Nc2nnc(SCC(O)=C(C#N)c3nc4ccccc4[nH]3)s2)c(C)c1 | . | - | . | . | 30.5 | 60.1
COc1cc(C2C(C#N)=C(N)N(Nc3ccccc3)C3=C2C(=O)CC(C)(C)C3)ccc1OCc1cccc(F)c1 (configuration not stated) | - | - | - | - | 31.0 | -
O=C(NNC(=S)NC(=O)c1sc2ccccc2c1Cl)c1ccc(Cl)cc1 | - | - | - | - | 36 | -
Cc1c(C(=O)NNC(=O)c2csc(N3CCOCC3)n2)oc2ccc(Br)cc12 | - | - | . | . | 31.7 | -
Oc1c(C(Nc2ccccn2)c2ccccn2)ccc2cccnc12 (configuration not stated) | - | - | - | - | - | .
FC(F)(F)c1ccccc1NC(=S)N1CCN(Cc2ccc3c(c2)OCO3)CC1 | - | - | - | - | - | .
C/C=C\C(=O)Nc1cccc(C2=NOC3(C2)C[C@@H](C(N)=O)N(C(=O)CC(c2ccccc2)c2ccccc2)C3)c1 (some centres not stated) | - | - | - | - | - | .
COc1ccccc1Nc1nc(C)nc2c1oc1ccccc12 | - | - | - | - | - | .
COc1ccc(-c2[nH]ncc2CN2CCN(c3ccccn3)CC2)c(OC)c1 | - | - | - | - | - | .
CCOc1ccccc1NC(=O)Nc1ccncc1 | . | - | - | - | - | .
O=c1c(/C=N/Nc2ccccc2)c(Sc2nnnn2-c2ccccc2)nc2ccccn12 | . | - | . | . | 30.6 | -
COC(=O)C1OC1c1cc([N+](=O)[O-])ccc1OC (configuration not stated) | - | - | . | . | - | .
CCOc1cc(/C=N\NC(=O)Cn2nc([N+](=O)[O-])cc2C)ccc1OCc1cccc2ccccc12 | . | - | - | - | 38.3 | -
